# Data taken from ChEMBL document CHEMBL2412990, “Synthesis and pharmacological evaluation of new N-phenylpiperazine derivatives designed as homologues of the antipsychotic lead compound LASSBio-579” (Eur J Med Chem, 2013).
# Activity calls are given as the source filed them. The calls are words filed in the database; no cut-off is given here.
# Columns and labels:
# [1] = biological target: T1, 5-hydroxytryptamine receptor 1A (Rattus norvegicus, UniProt P19327); experiment: Displacement of [3H]-8-OH-DPAT from 5HT1A receptor in rat brain hippocampal membranes after 15 mins by liquid scintillation counting; assay type: cell membranes, Membrane
# T1 sequence (P19327 whole entry): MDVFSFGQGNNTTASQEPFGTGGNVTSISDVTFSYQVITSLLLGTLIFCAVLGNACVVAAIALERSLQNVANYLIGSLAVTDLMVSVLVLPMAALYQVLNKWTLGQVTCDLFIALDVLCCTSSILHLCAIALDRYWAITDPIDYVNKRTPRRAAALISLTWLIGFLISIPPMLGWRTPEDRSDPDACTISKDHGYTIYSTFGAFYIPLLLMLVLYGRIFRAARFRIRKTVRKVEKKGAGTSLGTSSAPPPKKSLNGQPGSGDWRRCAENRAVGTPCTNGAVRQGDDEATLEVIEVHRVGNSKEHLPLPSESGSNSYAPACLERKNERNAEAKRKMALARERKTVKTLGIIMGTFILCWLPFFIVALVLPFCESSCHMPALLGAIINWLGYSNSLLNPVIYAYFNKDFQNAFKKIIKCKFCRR
# Outline: (§1)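 Hippocampal membranes, 40 µg protein, incubated with 1 nM [3H]-8-OH-DPAT at 37 °C for 15 min under yellow light. Buffer was 50 mM Tris-HCl pH 7.4 with 1 mM CaCl2, 1 mM MnCl2 and pargyline. Filters were soaked in 0.5% polyethyleneimine. IC50 came from nonlinear regression fitted with one or two sites. Ki by Cheng-Prusoff, using Kd from saturation experiments.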
# [2] = biological target: 5-hydroxytryptamine receptor 2A (Rattus norvegicus, UniProt P14842); experiment: Displacement of [3H]-ketanserin from 5HT2A receptor in rat brain cortical membranes after 15 mins by liquid scintillation counting; assay type: cell membranes, Membrane
# D(2) dopamine receptor = D(2) dopamine receptor (Rattus norvegicus, UniProt P61169); experiment: Displacement of [3H]-YM-09151-2 from D2 receptor in rat brain striatal membranes after 60 mins by liquid scintillation counting; assay type: cell membranes, Membrane
# [3] = biological target: Muscarinic acetylcholine receptor (Rattus norvegicus) (UniProt P08482+P08483+P08485+P08911+P10980); experiment: Displacement of [3H]-QNB from muscarinic receptor in rat brain cortical membranes at 30 uM after 60 mins by liquid scintillation counting; assay type: cell membranes; conditions: Membrane
# Outline: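 Cortical membranes, 150 µg protein, with 0.1 nM [3H]-QNB in 50 mM Tris-HCl pH 7.4 at room temperature for 60 min. Non-specific binding was defined with atropine sulfate. Samples were diluted with cold 5 mM Tris-HCl, vacuum-filtered on glass fibre filters and counted by liquid scintillation.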
# Mus musculus [4] = experiment: Antipsychotic activity in CF1 mouse assessed as prevention of apomorphine-induced climbing behaviour at 0.1 to 10 mg/kg, ip administered 30 mins prior apomorphine challenge measured 5 to 30 mins post challenge; assay type: functional, organism-based
# Outline: (§2)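 Adult male mice, 25–35 g, dosed i.p. at 10 ml/kg, then placed in wire-bar cages for 30 min. Apomorphine 4 mg/kg s.c. followed. Climbing was scored 0–4 for 1 min at 5, 10, 15, 20, 25 and 30 min; the climbing index is the sum of scores. n = 7–9. Analysed by one-way ANOVA with Newman-Keuls post hoc test.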
# [5] = biological target: Dopamine D2 receptor and Serotonin 2a receptor (D2 and 5HT2a) (Rattus norvegicus) (UniProt P61169+P14842); experiment: Selectivity ratio of Ki for dopamine D2 receptor in rat brain striatal membranes to Ki for 5HT2A receptor in rat brain cortical membranes; assay type: cell membranes; conditions: Membrane
# [6] = biological target: T2, 5-hydroxytryptamine receptor 1A (Rattus norvegicus) (UniProt P19327); experiment: Partial agonist activity at 5HT1A receptor in rat brain hippocampal membranes assessed as inhibition of [3H]-8-OH-DPAT binding to receptor after 15 mins by competition assay; assay type: cell membranes
# T2 sequence (whole entry): T1 sequence (P19327 whole entry)
# Outline: as §1, with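 “pargyline. Non-specific binding was defined with 5-HT.” for “pargyline.”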
# [7] = biological target: 5-hydroxytryptamine receptor 2A (Rattus norvegicus) (UniProt P14842); experiment: Antagonist activity at 5HT2A receptor in rat brain cortical membranes assessed as inhibition of [3H]-ketanserin binding to receptor after 15 mins by competition assay in absence of GTP; assay type: cell membranes
# Outline: (§3)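 Rat cortical membranes, 150 µg protein, with 1 nM [3H]-ketanserin and 100 nM prazosin in 50 mM Tris-HCl pH 7.4, 37 °C, 15 min. Non-specific binding was defined with ketanserin. For the GTP shift, paired competition curves were run without and with guanylyl nucleotide (0.1 mM Gpp(NH)p or 1 mM GTP).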
# Mus musculus [8] = experiment: Toxicity in CF1 mouse assessed as effect on locomotor activity measuring number of crossings at 1 to 3 mg/kg, ip administered 30 mins prior ketamine challenge measured for 20 mins post challenge; assay type: organism-based; parameters: dose 1-3 mg/kg, route intraperitoneal; conditions: in vivo
# Mus musculus [9] = experiment: Antipsychotic activity in ip dosed CF1 mouse assessed as prevention of ketamine-induced hyperlocomotion compound administered 30 mins prior ketamine challenge measured for 20 mins post challenge; assay type: functional, organism-based
# Outline: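 Mice were pretreated (reference drug orally after 2 h fast; test compound i.p.) and placed in the arena centre. Ketamine 10 mg/kg s.c. was given 30 min later. A blinded observer counted total square crossings over 20 min in a dimly lit room. n = 7–8. Analysed by one-way ANOVA with Newman-Keuls post hoc test.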
# Mus musculus [10] = experiment: Antipsychotic activity in ip dosed CF1 mouse assessed as prevention of apomorphine-induced climbing behaviour compound administered 30 mins prior apomorphine challenge measured 5 to 30 mins post challenge; assay type: functional, organism-based; outline: as §2
# [11] = biological target: 5-hydroxytryptamine receptor 2A (Rattus norvegicus) (UniProt P14842); experiment: Antagonist activity at 5HT2A receptor in rat brain cortical membranes assessed as inhibition of [3H]-ketanserin binding to receptor after 15 mins by competition assay in presence of GTP; assay type: cell membranes; outline: as §3
# Mus musculus [12] = experiment: Toxicity in CF1 mouse assessed as reduction in locomotor activity measuring number of crossings at 10 mg/kg, ip administered 30 mins prior ketamine challenge measured for 20 mins post challenge; assay type: organism-based; parameters: dose 10 mg/kg, route intraperitoneal; conditions: in vivo
# [13] = tested on: Alpha-2 adrenergic receptor (Rattus norvegicus); experiment: Antagonist activity at alpha2 adrenoreceptor in rat brain cortical membranes assessed as inhibition of [3H]-RX821002 binding to receptor after 45 mins by competition assay in presence of GTP
# [14] = tested on: Alpha-2 adrenergic receptor (Rattus norvegicus); experiment: Antagonist activity at alpha2 adrenoreceptor in rat brain cortical membranes assessed as inhibition of [3H]-RX821002 binding to receptor after 45 mins by competition assay in absence of GTP
# Sequence of D(2) dopamine receptor (P61169 whole entry): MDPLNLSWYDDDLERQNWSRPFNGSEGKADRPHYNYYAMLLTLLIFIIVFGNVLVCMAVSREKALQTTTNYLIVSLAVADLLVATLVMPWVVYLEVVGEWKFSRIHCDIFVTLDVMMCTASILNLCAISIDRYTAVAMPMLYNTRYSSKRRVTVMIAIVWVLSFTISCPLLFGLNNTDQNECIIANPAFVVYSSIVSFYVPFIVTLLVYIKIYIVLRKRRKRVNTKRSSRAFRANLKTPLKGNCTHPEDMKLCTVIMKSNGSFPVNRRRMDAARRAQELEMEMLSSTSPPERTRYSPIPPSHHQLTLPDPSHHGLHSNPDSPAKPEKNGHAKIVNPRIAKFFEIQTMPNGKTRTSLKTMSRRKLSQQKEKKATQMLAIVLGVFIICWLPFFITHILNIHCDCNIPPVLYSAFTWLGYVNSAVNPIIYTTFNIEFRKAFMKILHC
# Sequence of 5-hydroxytryptamine receptor 2A (P14842 whole entry): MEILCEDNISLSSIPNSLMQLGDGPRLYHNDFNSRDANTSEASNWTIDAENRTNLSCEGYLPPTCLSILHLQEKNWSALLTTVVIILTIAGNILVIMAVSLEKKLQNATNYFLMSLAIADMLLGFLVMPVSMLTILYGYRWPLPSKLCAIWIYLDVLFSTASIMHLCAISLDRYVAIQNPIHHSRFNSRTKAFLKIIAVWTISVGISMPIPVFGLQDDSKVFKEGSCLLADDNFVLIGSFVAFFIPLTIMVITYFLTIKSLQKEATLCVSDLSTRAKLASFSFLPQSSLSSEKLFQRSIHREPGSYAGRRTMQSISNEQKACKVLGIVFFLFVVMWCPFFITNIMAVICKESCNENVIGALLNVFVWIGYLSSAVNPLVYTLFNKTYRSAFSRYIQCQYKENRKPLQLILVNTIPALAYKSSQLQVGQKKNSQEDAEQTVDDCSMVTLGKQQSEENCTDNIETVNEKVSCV
# Sequence of Dopamine D2 receptor and Serotonin 2a receptor (D2 and 5HT2a) (Rattus norvegicus) (P14842 whole entry, looked up): as the sequence (P14842 whole entry) above
# Sequence of Dopamine D2 receptor and Serotonin 2a receptor (D2 and 5HT2a) (Rattus norvegicus) (P61169 whole entry, looked up): as the sequence (P61169 whole entry) above
# Sequence of 5-hydroxytryptamine receptor 2A (Rattus norvegicus) (P14842 whole entry): as the sequence (P14842 whole entry) above
SMILES,Ki [1] [nM],Ki [2] [nM],Ki (D(2) dopamine receptor) [nM],inhibition [3] [%],Ratio Ki [5],inhibition [6],inhibition [7],inhibition [11],inhibition [13],inhibition [14],Activity (Mus musculus [4]),Activity (Mus musculus [8]),Activity (Mus musculus [9]),Activity (Mus musculus [10]),Activity (Mus musculus [12])
Clc1ccc(-n2cc(COCCCN3CCN(c4ccccc4)CC3)cn2)cc1,310,650,790,28,–,–,–,–,–,–,–,–,–,–,–
Clc1ccc(-n2cc(CN3CCN(c4ccccc4)CC3)cn2)cc1,220,6910,390,22,0.056,–,–,–,–,–,Active,–,–,–,–
Clc1ccc(-n2cc(CCCN3CCN(c4ccccc4)CC3)cn2)cc1,180,600,680,39,–,–,–,–,–,–,–,–,–,–,–

# These reach a lower Ki [1]. Values come first.
Ki [1] [nM],Ki [2] [nM],Ki (D(2) dopamine receptor) [nM],inhibition [3] [%],Ratio Ki [5],inhibition [6],inhibition [7],inhibition [11],inhibition [13],inhibition [14],SMILES,Activity (Mus musculus [4]),Activity (Mus musculus [8]),Activity (Mus musculus [9]),Activity (Mus musculus [10]),Activity (Mus musculus [12])
160,950,490,26,–,–,–,–,–,–,Clc1ccc(-n2cc(CCCCCN3CCN(c4ccccc4)CC3)cn2)cc1,–,–,–,–,–
110,2490,1900,11,–,–,–,–,–,–,Clc1ccc(-n2cc(COCCN3CCN(c4ccccc4)CC3)cn2)cc1,–,–,–,–,–
90,650,250,2,0.4,Active,Active,Active,Active,Active,Clc1ccc(-n2cc(CCCCN3CCN(c4ccccc4)CC3)cn2)cc1,–,Non-toxic,Dose-dependent effect,Dose-dependent effect,Toxic
